PubChem BioAssay AID1665 (Sanford-Burnham Center for Chemical Genomics, 2009)
The whole screen tested about 190,000 compounds, of which about 590 (0.31%) were called active.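 Rule for the calls: active = nuclear translocation activity above 50% at 5 µM, with a well cell count of 50 or more; inconclusive = wells under 50 cells across six images, flagged as toxic; inactive = the rest.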 Only a selection was taken, and actives are over-represented in it overall.

assay: modulators of beta-catenin nuclear translocation, primary screen, imaging, HeLa cells, immunofluorescence, high-content (AID 1665); conditions: at 5 µM; cell count: measured here: cell count, cytotoxicity flag; nuclear translocation activity: stronger effect = higher value;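 for nuclear translocation activity: plate controls were DMSO negative control for no effect and GSK-3 inhibitor IX positive control for full effect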
Method in brief: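 Assay system: human HeLa cells, native beta-catenin; doses: 5 µM primary, 0.02–20 µM confirmation; incubation: compound treatment 24 h, 37°C, 5% CO2; technique: fluorescence imaging of beta-catenin antibody stain plus DAPI; measure: % activation, nuclear-to-cytoplasmic median beta-catenin signal ratio per cell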

With `Cc1cc(=O)oc2cc(OCCC[n+]3ccccc3)ccc12` as the compound, how does the cell count read?
The cell count was 1370 cells.

What about the nuclear translocation activity of the same compound?
Its nuclear translocation activity is -1% (inactive).

For `O=C(COC(=O)c1cc(S(=O)(=O)N2CCCCC2)ccc1Cl)NCc1ccco1`, which cell count is on record?
The cell count was 1080 cells.

And the nuclear translocation activity?
Its nuclear translocation activity is -1.5% (inactive).

What does the source list for `Cc1ccc(C(=O)N/C(=C\c2ccco2)C(=O)NC2CCS(=O)(=O)C2)cc1` (stereo not given)?
cell count: 1360 cells; nuclear translocation activity: -0.2% (inactive)

Which results are given for `COc1ccc(C)c(Cn2c(-c3nonc3N)nc3ccccc32)c1`?
cell count: 720 cells; nuclear translocation activity: 101% (active)

With `COc1cc(C=O)ccc1Oc1nnnn1-c1ccccc1` as the compound, how does the cell count read?
The cell count was 1310 cells.

And the nuclear translocation activity?
Its nuclear translocation activity is -0.4% (inactive).

With `Cc1cc(=O)[nH]c2nnnn12` as the compound, how does the cell count read?
Its cell count is 1080 cells.

And the nuclear translocation activity?
The nuclear translocation activity was -1.2% (inactive).

Which results are given for `CCOC(=O)C1CCN(c2c(Nc3cc(C)cc(C)c3)c(=O)c2=O)CC1`?
cell count: 1340 cells; nuclear translocation activity: 0.9% (inactive)

With `Cc1ccc(S(=O)(=O)NC(=O)N2CCCC(C)(C)C2)cc1` as the compound, how does the cell count read?
The cell count was 1150 cells.

What about the nuclear translocation activity of the same compound?
The nuclear translocation activity was 0.1% (inactive).

For `CCn1c(=O)c([N+](=O)[O-])c(NCc2ccc3c(c2)OCO3)c2ccccc21`, which cell count is on record?
Its cell count is 1360 cells.

And the nuclear translocation activity?
The nuclear translocation activity was -0.1% (inactive).

Which cell count does the source give for `COc1ccc2c(CC(=O)OCC(=O)NC(N)=O)coc2c1` here?
The cell count was 1100 cells.

And the nuclear translocation activity?
The nuclear translocation activity was -0.9% (inactive).

For `Nc1c(N(CCO)C(=O)C2CCCCC2)c(=O)[nH]c(=O)n1Cc1ccccc1`, which cell count is on record?
The cell count was 1350 cells.

And the nuclear translocation activity?
The nuclear translocation activity was 0.2% (inactive).

For `CC(C)(C)NC(=O)/C(=C/c1cccnc1)NC(=O)c1ccco1`, which cell count is on record?
The cell count was 1310 cells.

And the nuclear translocation activity?
The nuclear translocation activity was -0.7% (inactive).

For `COc1ccc2nc(Nc3nc4ccc(NC(C)=O)cc4s3)sc2c1`, which cell count is on record?
The cell count was 875 cells.

And the nuclear translocation activity?
Its nuclear translocation activity is 2.8% (inactive).

What does the source list for `CCOC(=O)CSC1=C(C#N)C(c2sccc2C)CC(=O)N1` (stereo not given)?
cell count: 658 cells; nuclear translocation activity: 69% (active)

What does the source list for `COc1cc2c(cc1OC)C(/C=C/c1ccco1)=NCC2`?
cell count: 1310 cells; nuclear translocation activity: 2% (inactive)

With `Oc1c(C=Nc2cccc3nsnc23)ccc2ccccc12` as the compound, how does the cell count read?
Its cell count is 317 cells.

What about the nuclear translocation activity of the same compound?
Its nuclear translocation activity is 154% (active).

For `O=C(O)C(F)(F)C(NCc1ccccc1)c1ccccc1` (stereo not given), which cell count is on record?
Its cell count is 1280 cells.

And the nuclear translocation activity?
The nuclear translocation activity was 0% (inactive).

Which cell count does the source give for `O=C(NNC(=S)Nc1ccc(F)cc1)[C@H]1C[C@@H]1c1ccccc1` here?
The cell count was 1360 cells.

What about the nuclear translocation activity of the same compound?
The nuclear translocation activity was -0.2% (inactive).

Which cell count does the source give for `CCOc1ccc(/C(O)=C2\C(=O)C(=O)N(c3ccc(OC)cc3)C2c2ccccc2[N+](=O)[O-])cc1` (stereo not given) here?
The cell count was 1260 cells.

And the nuclear translocation activity?
The nuclear translocation activity was -0.5% (inactive).

With `CN(NC(=O)c1ccccc1F)c1nc(C(F)(F)F)nc2ccccc12` as the compound, how does the cell count read?
Its cell count is 103 cells.

What about the nuclear translocation activity of the same compound?
The nuclear translocation activity was 155% (active).

For `O=C(Nc1nnc(CCN2CCCCC2)s1)c1cccc(Cl)c1`, which cell count is on record?
Its cell count is 1310 cells.

And the nuclear translocation activity?
Its nuclear translocation activity is 0.2% (inactive).

Which results are given for `O=[N+]([O-])/C=C1\CCCCCN1`?
cell count: 1320 cells; nuclear translocation activity: 0% (inactive)

Which cell count does the source give for `O=[N+]([O-])c1cccc2ncccc12` here?
Its cell count is 1340 cells.

What about the nuclear translocation activity of the same compound?
Its nuclear translocation activity is -0.4% (inactive).

Which results are given for `Cc1nn2c(NCCN(C)C)c3c(nc2c1-c1ccccc1)CCC3`?
cell count: 1430 cells; nuclear translocation activity: 0.3% (inactive)

With `O=C(Nc1nnc(Cc2ccc(Cl)cc2)s1)c1ccncc1` as the compound, how does the cell count read?
The cell count was 1270 cells.

What about the nuclear translocation activity of the same compound?
Its nuclear translocation activity is 1% (inactive).

For `Cc1ccc(CCC(=O)Nc2ncc(Cc3cc(Cl)ccc3Cl)s2)o1`, which cell count is on record?
Its cell count is 142 cells.

And the nuclear translocation activity?
Its nuclear translocation activity is 73.2% (active).

For `Cc1ccc(C)c2[nH]c(=O)c(CN(Cc3cccnc3)C(=S)NCc3ccco3)cc12`, which cell count is on record?
Its cell count is 1320 cells.

What about the nuclear translocation activity of the same compound?
The nuclear translocation activity was -1.9% (inactive).

Which cell count does the source give for `Cc1ccc2[nH]c(=O)c(CC=C(Cl)Cl)c(C)c2c1` here?
The cell count was 484 cells.

What about the nuclear translocation activity of the same compound?
The nuclear translocation activity was -1.1% (inactive).

What does the source list for `Cc1ccc(OCC(=O)N/N=C\c2ccco2)c(C)c1`?
cell count: 1340 cells; nuclear translocation activity: -1.4% (inactive)

With `Cc1c(C(=O)N/N=C/c2ccccc2)[nH]c2c([N+](=O)[O-])cccc12` as the compound, how does the cell count read?
Its cell count is 474 cells.

What about the nuclear translocation activity of the same compound?
The nuclear translocation activity was 69.8% (active).

Which cell count does the source give for `Cc1ccc(N=C2NC(=O)/C(=C/C=C/c3ccco3)S2)cc1C` here?
The cell count was 321 cells.

And the nuclear translocation activity?
The nuclear translocation activity was 58.6% (active).

For `CCC1=NN2C(=N)/C(=C/c3cc(C)n(-c4ccccc4)c3C)C(=O)N=C2S1`, which cell count is on record?
The cell count was 1350 cells.

And the nuclear translocation activity?
The nuclear translocation activity was -0.8% (inactive).

With `CC(=O)NC(=S)Nc1ccc(NC(=S)NC(=O)c2ccc([N+](=O)[O-])cc2)cc1` as the compound, how does the cell count read?
Its cell count is 1350 cells.

What about the nuclear translocation activity of the same compound?
Its nuclear translocation activity is -0.9% (inactive).

Which cell count does the source give for `C[C@@H](NC(=O)OC(C)(C)C)c1nnc(S(=O)(=O)Cc2ccccc2)o1` here?
The cell count was 1360 cells.

What about the nuclear translocation activity of the same compound?
Its nuclear translocation activity is -0.8% (inactive).

With `O=C(N/N=C/c1cccc2cccnc12)[C@H]1C[C@@H]1c1ccccc1` as the compound, how does the cell count read?
Its cell count is 1300 cells.

And the nuclear translocation activity?
The nuclear translocation activity was 2.9% (inactive).

With `C/C(=N/NC(=O)CN1CCN(S(=O)(=O)c2ccc(Br)cc2)CC1)c1ccncc1` as the compound, how does the cell count read?
The cell count was 1320 cells.

What about the nuclear translocation activity of the same compound?
The nuclear translocation activity was -0.5% (inactive).

Which results are given for `CSc1ccc(NC(=O)/C=C/C(=O)O)cc1`?
cell count: 1010 cells; nuclear translocation activity: 2.1% (inactive)

With `Cc1ccccc1N1CCN(CCCOc2ccc3c(C)cc(=O)oc3c2)CC1` as the compound, how does the cell count read?
The cell count was 1030 cells.

And the nuclear translocation activity?
The nuclear translocation activity was 1.9% (inactive).

Which results are given for `O=C(NCC1CCCO1)c1ccccc1-c1nc(-c2ccccc2Cl)no1` (stereo not given)?
cell count: 1310 cells; nuclear translocation activity: 0% (inactive)

Which cell count does the source give for `CCCC(=O)Nc1ccc2c(c1)nc(CCNC(=O)c1ccco1)n2C` here?
The cell count was 1400 cells.

And the nuclear translocation activity?
The nuclear translocation activity was -1.3% (inactive).

With `COc1ccc(N2C(=O)c3ccccc3NC2c2ccc(OC)c(CN3CCOCC3)c2)cc1` (stereo not given) as the compound, how does the cell count read?
The cell count was 1290 cells.

What about the nuclear translocation activity of the same compound?
The nuclear translocation activity was 0.6% (inactive).

Which cell count does the source give for `CSc1nc(N(C)NC(=O)c2cccc(C)c2)c2ccccc2n1` here?
The cell count was 751 cells.

And the nuclear translocation activity?
Its nuclear translocation activity is 97.3% (active).

With `Cc1noc(C)c1C(=O)OCC(=O)N1CCN(S(=O)(=O)c2ccc3ccccc3c2)CC1` as the compound, how does the cell count read?
Its cell count is 1300 cells.

And the nuclear translocation activity?
Its nuclear translocation activity is 0.1% (inactive).

What does the source list for `CC/C=C/C(=O)N1CC2(CC(c3cccc(NC(=O)CC)c3)=NO2)C[C@H]1C(N)=O` (stereo not given in full)?
cell count: 1030 cells; nuclear translocation activity: 0.6% (inactive)

What does the source list for `C=CCSC(CC)(CC)C(N)=O`?
cell count: 1320 cells; nuclear translocation activity: 0.1% (inactive)

For `Cc1ccc(C(=O)Nc2nc(N)n(-c3ccccc3)n2)cc1`, which cell count is on record?
Its cell count is 1180 cells.

And the nuclear translocation activity?
The nuclear translocation activity was -1.1% (inactive).

Which cell count does the source give for `O=C(c1c(Cl)cccc1Cl)N1CCN(c2cccc3[nH]ccc23)CC1` here?
The cell count was 1260 cells.

What about the nuclear translocation activity of the same compound?
The nuclear translocation activity was -1.5% (inactive).

With `CCOC(=O)Cc1cc(=O)[nH]c(/N=C(\N)Nc2ccc(OC)cc2)n1` as the compound, how does the cell count read?
The cell count was 1300 cells.

What about the nuclear translocation activity of the same compound?
The nuclear translocation activity was -0.7% (inactive).

Which results are given for `Cc1cc(C(=O)N/N=C/c2ccccc2[N+](=O)[O-])c(C)o1`?
cell count: 1070 cells; nuclear translocation activity: -0.2% (inactive)

With `COc1ccc(C(=O)NN(C)c2nc(-c3ccccc3)cc(C)c2S(C)(=O)=O)cc1` as the compound, how does the cell count read?
Its cell count is 1220 cells.

And the nuclear translocation activity?
Its nuclear translocation activity is -2.1% (inactive).

For `COC(=O)c1sccc1NN1C(=O)c2ccccc2C1=O`, which cell count is on record?
The cell count was 1180 cells.

And the nuclear translocation activity?
The nuclear translocation activity was -1.9% (inactive).

For `COc1ccc(CNC(=O)C(Cc2ccccc2)n2cccc2)cc1` (stereo not given), which cell count is on record?
The cell count was 1270 cells.

And the nuclear translocation activity?
The nuclear translocation activity was -0.6% (inactive).

What does the source list for `O=C(N/N=C/c1cccc([N+](=O)[O-])c1)c1ccncc1`?
cell count: 1370 cells; nuclear translocation activity: -0.3% (inactive)

Which cell count does the source give for `Cc1cc2c(cc1C)N(Cc1ccccc1)C1=NCCCN12` here?
The cell count was 1210 cells.

And the nuclear translocation activity?
The nuclear translocation activity was -0.7% (inactive).

With `O=C(NC1CCCCC1)c1cc(C2CC2)on1` as the compound, how does the cell count read?
Its cell count is 1290 cells.

What about the nuclear translocation activity of the same compound?
Its nuclear translocation activity is -0.2% (inactive).
